Results taken from ChEMBL document CHEMBL4513216, “Probing the Open Global Health Chemical Diversity Library for Multistage-Active Starting Points for Next-Generation Antimalarials” (ACS Infect Dis, 2020).

Assay: Toxicity liver stage against HepG2, at 10uM
Type: cell-based
Set-up: test concentration 10 uM, cell line HepG2-A16-CD81EGFP
Conditions: human, HepG2-A16-CD81EGFP cells; read-out: INHIBITION
Summary of the method: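 Uninfected HepG2-A16-CD81EGFP cells, 3 × 10^3 per well, 1536-well, plated on prespotted compound at 10 μM final, parasite-free screening media added to match infected plates; puromycin 10 μM positive, DMSO 0.5% negative; run in parallel with 48 h PbLuc assay at 37 °C, 5% CO2; viability by CellTiter-Glo luminescence, normalized to controls.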

SMILES	cytotoxicity at 10 µM [%]
Cc1c(NC(=O)C(C)N(C)C)c(=O)n(-c2ccccc2)n1C (stereo unspecified)	1.11
COCCN(CCOC)C(=O)c1cn(C(C)(C)C)c2ncccc12	-1.14
CC(C)NC(=O)Nc1ccc2c(c1)ncn2CC(=O)NCCN(C)C	-8.15
COCc1nnc(NC(=O)c2cn(C(C)C)c3ccc(OC)cc23)s1	-5.86
Cn1ccc2cc(C(=O)NC3CCS(=O)(=O)C3)ccc21 (stereo unspecified)	0.979
COCC(=O)Nc1ccc2c(c1)CN(C(=O)c1ccco1)CC2	7.58
Cn1cc(C(=O)OC2CN(c3nc4c(C(F)(F)F)cccc4s3)C2)nn1	-11.8
CC(=O)N1CCC2(CC1)[C@@H]1CN(Cc3cccnc3)C[C@@H]1C(=O)N2C	4.73
Cc1ccc(N2CCC3(CCN(Cc4ccccn4)CC3)CC2)nn1	7.37
O=S(=O)(C1CC1)N1CCOC2(COCCN(c3ncccn3)C2)C1 (stereo unspecified)	8.55
COCCN1Cc2ccccc2C2(CCN(C(=O)c3ccco3)CC2)C1	5.85
COCC1CN(C(=O)c2cccc(C)n2)Cc2ncnn2C1 (stereo unspecified)	3.84
Cc1nnc(N2CCCC3(CN(Cc4nccn4C)CCO3)C2)o1 (stereo unspecified)	-6.83
COC(=O)c1ccc(C2CC(=O)Oc3cc(C)[nH]c(=O)c32)cc1 (stereo unspecified)	-3.86
CC(=O)N1CCC(Oc2ccc(C#N)cn2)CC1	-17.3
CC(C)(C)n1ncc2c1NC(=O)CC2c1ccc(OCC(N)=O)cc1 (stereo unspecified)	20.6
O=C1[C@H]2CCCC[C@H]2C(=O)N1c1cnn(Cc2cccc(F)c2)c1	-5.24
Cc1nn(C)c2c(NCCCn3cccn3)ncnc12	-0.472
Cc1ccnn1CCC(=O)N1CCCC[C@@]2(C)[C@@H]1CCC(=O)N2C	3.38
CC1CCc2nn(CCNC(=O)Cc3ccccc3F)c(=O)cc2C1 (stereo unspecified)	6.66
COC(=O)[C@@H]1CN(C(=O)c2cscn2)C[C@H]1c1ccc(OC)cc1	-31.6
COc1cc(C2Nc3cc(Cl)ccc3C3=NCCN32)ccc1O (stereo unspecified)	-29.3
O=C(C1CCCO1)N1CCC(O)(Cn2ccc3ccncc32)CC1 (stereo unspecified)	-29.9

SMILES	cytotoxicity at 10 µM [%]
CS(=O)(=O)c1ccc(-c2nc(C(=O)N3CCCC3)n3ccccc23)cc1	6
COc1cc(C#N)ccc1OCC(=O)N(C1CC1)C(C)c1ccco1 (stereo unspecified)	1.18
Cc1ccc(=O)n(Cc2nc(C(C)OCC(C)C)no2)n1 (stereo unspecified)	-3.21
OCCCN1CCCC1c1cccc(Br)c1 (stereo unspecified)	5.71
CC(C)Oc1cccc(CC(=O)NC2CCN(CC(N)=O)CC2)c1	3.05
CS(=O)(=O)NC(=O)c1ccn(-c2ccc(Cl)c(Cl)c2)n1	6.96
Cc1ccc(C)c(OCC(=O)NC2CCN(c3ccccn3)CC2)c1	-3.42
CN(Cc1noc(C2CC2)n1)C1CCN(CCn2cccn2)C1 (stereo unspecified)	-4.32
O=C(NCCSC1CCCC1)c1cc(Cl)ccn1	-15.5
COCCNc1ccc(CNCc2cnc3nc(C)cc(C)n23)cc1	-153
O=C(C1CCN(c2ncnc3cccc(F)c23)CC1)N1CCCC1	3.76
O=C(NCC1(O)CCSC1)c1ccn(-c2ccccc2F)n1 (stereo unspecified)	2.88
Cc1ccc(C(=O)NCC(O)CN2CCCC2=O)c(C)c1 (stereo unspecified)	-6.68
O=C1CN(C(=O)c2cc3c(F)cc(Br)cc3[nH]2)CCN1	0.0723
O=C(c1ccc(-n2ccnc2)cc1)N1CCN(c2cnccn2)CC1	-5.63
COC(=O)c1cc(NS(=O)(=O)c2cn(C)cn2)c(F)cc1F	14.8
CN(C)c1ncc(NC(=O)N2CCC(CN3CCCC3)C2)cn1 (stereo unspecified)	3.88
CCNC(=O)CN1CCC(c2cc(OC)cc(OC)c2)C1 (stereo unspecified)	-5.66
c1ccc(CCN2CCCC(c3noc(C4CC4)n3)C2)cc1 (stereo unspecified)	-3.62
Cc1ccc(C(=O)NCCCNS(C)(=O)=O)cc1C	-1.66
O=C(CCS(=O)(=O)C1CCCC1)N1CCCC1c1ccsc1 (stereo unspecified)	1.06
NC(=O)c1cnc(NC2CCC(c3ccccc3)CC2)c(Cl)c1 (stereo unspecified)	27.2
COc1ccccc1NCC(=O)NCc1cc[nH]n1	1.87

SMILES	cytotoxicity at 10 µM [%]
CCOc1cccc(COC(=O)c2ccc(Cl)cn2)n1	-3.44
N#Cc1cnc2ccccc2c1N1CCNCC1	-1.86
CCC1CN(c2cnn(C)c(=O)c2Cl)CCO1 (stereo unspecified)	-1.26
COc1cccc(C(O)Cn2ncc3ncccc3c2=O)c1 (stereo unspecified)	-2.45
CCN(CC)c1ccc(NC(=O)NCC2CCOC2)cn1 (stereo unspecified)	2.14
CCC(NC(=O)NCc1ccoc1C)c1c(C)nn(C)c1C (stereo unspecified)	-1.44
N#Cc1cc(S(N)(=O)=O)ccc1NC1CCc2c(F)cccc21 (stereo unspecified)	-12.4
Cc1ccc(N(C)CC(O)COCc2ccccc2)c(C)c1 (stereo unspecified)	3.67
CCC1CN(C(=O)COc2ccc(NC(C)=O)cc2)CCO1 (stereo unspecified)	-9.4
Cc1nnc2n1CCN(Cc1nc3c(F)cccc3[nH]1)C2	-2.3
Cc1cc(-n2cncn2)ccc1C(=O)Nc1ccc(N2CCCC2)cn1	7.26
CC1(C)Cc2ccc(C(=O)NC3CCOCC3)c(O)c2O1	-7.92
NC(=O)CN(C(=O)Cc1ccc(C(F)(F)F)cc1)C1CCCC1	-3.41
O=C(c1ccn(-c2ccccc2Cl)n1)N1CCSCC1	15.6
O=C(NCc1nnc2n1CCCC2)N(Cc1ccccc1F)C1CC1	-9.29
OCCNc1nccc(-c2c[nH]nc2-c2ccco2)n1	-6.47
COc1ccc(OC)c(-n2cnnc2COC(C)C)c1	-6.57
CCOc1ncccc1Cn1cc(-c2nccn2C)nn1	-1.38
COc1ccccc1CNC(=O)CN(C)C(C)c1nccs1 (stereo unspecified)	1.81
Cc1nccnc1N1C[C@H](NC(=O)CNS(C)(=O)=O)[C@@H](C2CC2)C1	-10.3
Cc1cc(C)c(C(=O)N(CCO)Cc2ccccc2F)c(=O)[nH]1	-0.626
CCc1noc(C2CCCCN2C(=O)c2ccccc2)n1 (stereo unspecified)	-2.38
Cc1nc(N(C)C)nc(NCCc2ccccn2)c1C	4.59

SMILES	cytotoxicity at 10 µM [%]
CCOC(=O)CC(C)NC(=O)c1cn(Cc2ccccc2F)nn1 (stereo unspecified)	-4.75
O=C1NCCN(Cc2cccnc2)C1CC(=O)N1CCc2n[nH]cc2C1 (stereo unspecified)	-4.05
CCn1ncnc1C(C)NC(=O)C1CCN(C2CCCCC2)CC1 (stereo unspecified)	-149
COc1ccc(OCCN2CCOCS2(=O)=O)cc1	2.6
COc1ccc2c(c1)OCC(CNC(=O)c1cnc(NC(C)C)nc1)C2 (stereo unspecified)	-5.07
CN(CCCOc1ccccc1Cl)C(=O)CN1C(=O)CCNC1=O	-1.97
CCc1cc(N[C@@H]2CC[C@@H](N)C2)n2nc(C)c(C)c2n1	2.2
CC(C)[C@@H]1CN(C(=O)CCc2ccc(F)cc2)C[C@H]1C(=O)O	-3.97
COc1ccc(C(=O)N2C[C@@H](C(=O)O)[C@H](c3cccc(F)c3)C2)c(O)c1	6.03
COc1ccc2c(c1)OCC(Cc1ccc(CN)cn1)C2 (stereo unspecified)	-1.84
CC(=O)NCCCC(=O)N1CCC(Sc2cccc(C)c2)CC1	2.06
Cc1cc(C(=O)N2CCC3(CCCN(CC4CC4)C3=O)C2)c(C)n1C (stereo unspecified)	-5.5
O=C(c1ccc(C2CCCO2)s1)N1Cc2ccccc2C1 (stereo unspecified)	-13.4
Cc1nnc(NC(=O)NCc2ccc(N3CCOCC3)nc2)s1	-6.21
Cc1cc(CN2CCN(C(=O)NCCc3csc(C)n3)CC2)on1	-2.68
CC1CN(CC(=O)NC(C2CC2)C2CC2)CCN1Cc1nccn1C (stereo unspecified)	-6.48
Cc1nnc(C(C)N2CCN(Cc3ccc(C(F)(F)F)cc3)CC2)o1 (stereo unspecified)	8.15
c1cnn(CC2CCCCN2Cc2noc(C3CC3)n2)c1 (stereo unspecified)	-3.48
Cc1cccc(C)c1OCCNC(=O)C(C)n1cncn1 (stereo unspecified)	-1.46
CC(O)CN1CCN(C(=O)c2ccc(N3CCCC3)nn2)CC1 (stereo unspecified)	-17.3
CCCc1nc(CN2CCOC(Cn3cccn3)C2)no1 (stereo unspecified)	-27.1
Cc1cnn(CC2CCCN2CC(=O)NC2CCN(C3CC3)CC2)c1 (stereo unspecified)	0.109
O=C(Cc1csc(-c2ccco2)n1)N1CCN(c2ccccc2O)CC1	-10.7

SMILES	cytotoxicity at 10 µM [%]
CC1CCN(CCNC(=O)c2ccn(-c3ccc(F)cc3)n2)CC1	-15.6
O=S(=O)(CCN1CCCC1Cn1cncn1)c1ccccc1 (stereo unspecified)	-21
O=C(Cc1cn2ccccc2n1)N1CCCC(n2ccnc2)C1 (stereo unspecified)	-22.4
O=C(NCc1csc(Br)c1)c1cnccn1	-23.3
CCc1n[nH]c(C2CN(C(=O)c3ccc4c(c3)CCCC4)CCO2)n1 (stereo unspecified)	-16.1
CNC(=O)NC(=O)CN1CCCC(Cc2ccccc2OC)C1 (stereo unspecified)	4.95
CCOC(CC)C(=O)NCc1cccc(N2CCCCC2=O)c1 (stereo unspecified)	5.12
c1c(CN2CCCC2)nc2n1CCN(CC1CC1)C2	-136
Cc1nc(CN2C(=O)C[C@H]3[C@H]2CCN3C2CCOC2)cs1 (stereo partly specified)	-139
CCN1CC[C@@]2(C(=O)N3CCCC3)CCN(S(C)(=O)=O)CC[C@@H]12	-0.537
Cc1ccc(N2C[C@H]3CCC[C@@]3(COc3cccnc3)C2)nn1	9.43
O=C(NCCO)C1(Cc2ccccc2-c2cccnc2)CCOCC1	-31.8
CN(C)Cc1nn(C)c2c1CCN(C(=O)c1cnccn1)C2	-134
CS(=O)(=O)N[C@H]1CCO[C@]2(CCN(CC3CCOCC3)C2)C1	-122
Cc1cccc(CN2C[C@@H]3COC[C@]3(COc3cccnc3)C2)n1	11.4
O=C([C@H]1CC[C@@H]2[C@@H](CCN2Cc2ccsc2)O1)N1CCOCC1	1.3
O=C(CCO)N1C[C@@H]2CC[C@H]1CN(C1Cc3ccccc3C1)C2	-0.608
CN1C[C@H]2CC[C@@H](CC1=O)N2C(=O)c1ccc(-c2ccccc2)[nH]c1=O	5.91
CCOc1ccc(C2c3c(N)nc(SC)nc3N=C3COC(=O)C32)cc1 (stereo unspecified)	30
